# Results from ChEMBL document CHEMBL4665845, “CRISPR-Cas9 Genome-Wide Knockout Screen Identifies Mechanism of Selective Activity of Dehydrofalcarinol in Mesenchymal Stem-like Triple-Negative Breast Cancer Cells” (2020).
# Activity calls are given as the source filed them. The calls are words filed in the database; no cut-off is given here.
# Legend:
# [1] = organism: Homo sapiens; experiment: Selectivity index, ratio of LC50 for growth inhibitor of human MDA-MB-157 to LC50 for growth inhibitor of human MDA-MB-231; format: functional
# Outline: (§1)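 Selectivity index is the LC50 of the named TNBC line divided by the LC50 in MDA-MB-231 cells.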
# [2] = tested on: BT-549; experiment: Growth inhibition of human BT-549 cells after 48 hrs by SRB assay; format: functional; details: for CC50: read-out: LC50 (the source's name)
# [3] = tested on: MDA-MB-157; experiment: Growth inhibition of human MDA-MB-157 cells after 48 hrs by SRB assay; format: functional; details: for CC50: read-out: LC50 (the source's name)
# [4] = tested on: MDA-MB-453; experiment: Growth inhibition of human MDA-MB-453 cells after 48 hrs by SRB assay; format: functional; details: for CC50: read-out: LC50 (the source's name)
# [5] = tested on: HCC1806; experiment: Growth inhibition of human HCC1806 cells after 48 hrs by SRB assay; format: functional; details: for CC50: read-out: LC50 (the source's name)
# [6] = tested on: MDA-MB-231; experiment: Growth inhibition of human MDA-MB-231 cells after 48 hrs by SRB assay; format: functional; details: for CC50: read-out: LC50 (the source's name)
# Outline: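 Cells were exposed to compound for 48 h, and growth was read by sulforhodamine B staining. TGI (total growth inhibition concentration, μM) was taken from concentration–response curves, n = 3, means ± SEM. MDA-MB-231 cells were grown in IMEM with 10% FBS at 37 °C in 5% CO2.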
# [7] = organism: Homo sapiens; experiment: Selectivity index, ratio of TGI for growth inhibitor of human BT-549 to TGI for growth inhibitor of human MDA-MB-231; format: functional
# [8] = organism: Homo sapiens; experiment: Selectivity index, ratio of LC50 for growth inhibitor of human MDA-MB-468 to LC50 for growth inhibitor of human MDA-MB-231; format: functional; outline: as §1
# [9] = tested on: MDA-MB-468; experiment: Growth inhibition of human MDA-MB-468 cells after 48 hrs by SRB assay; format: functional; details: for CC50: read-out: LC50 (the source's name)
# [10] = organism: Homo sapiens; experiment: Selectivity index, ratio of LC50 for growth inhibitor of human BT-549 to LC50 for growth inhibitor of human MDA-MB-231; format: functional; outline: as §1
# [11] = organism: Homo sapiens; experiment: Selectivity index, ratio of LC50 for growth inhibitor of human […] to LC50 for growth inhibitor of human MDA-MB-231; format: functional; outline: as §1
# [12] = organism: Homo sapiens; experiment: Selectivity index, ratio of LC50 for growth inhibitor of human MDA-MB-453 to LC50 for growth inhibitor of human MDA-MB-231; format: functional; outline: as §1
# [13] = tested on: MDA-MB-231; experiment: Cytotoxicity against human MDA-MB-231 cells assessed as reduction in cell viability at 0.03 to 3 uM after 48 hrs by SRB assay; format: functional, cell-based; details: dose microM 0.03-3, time 48.0 hrs
# [14] = tested on: MDA-MB-453; experiment: Cytotoxicity against human MDA-MB-453 cells assessed as reduction in cell viability at 0.03 to 3 uM after 48 hrs by SRB assay; format: functional, cell-based; details: dose microM 0.03-3, time 48.0 hrs
# [15] = tested on: A673; experiment: Antiproliferative activity against human A673 cells assessed as reduction in cell viability after 48 hrs by SRB assay; format: functional, cell-based
# [16] = tested on: MDA-MB-231; experiment: Cytotoxicity against human MDA-MB-231 cells assessed as reduction in cell viability at 0.03 to 3 uM after 48 hrs in presence of GW9662 by SRB assay; format: functional, cell-based; details: dose microM 0.03-3, time 48.0 hrs
# [17] = tested on: MDA-MB-231; experiment: Cytotoxicity against CRISPR/Cas9-mediated HSD17B11 knock-out human MDA-MB-231 cells at 1 uM incubated for 2 weeks; format: functional, cell-based
# Outline: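 Doxycycline-inducible Cas9 MDA-MB-231 cells were transduced with the pooled Brunello sgRNA lentiviral library (0.005 μg/mL polybrene, 5 h), then selected in 1 μg/mL puromycin for 72 h. Cas9 was induced with 50 ng/mL doxycycline for 48 h. Cells were treated with 1 μM for 14 days, refreshing medium and compound every 3–4 days, and recovered 2 days before sgRNA sequencing. Enrichment was compared with input and vehicle.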
# [18] = tested on: MDA-MB-231; experiment: Cytotoxicity against human MDA-MB-231 cells harboring CRISPR/Cas9 assessed as reduction in cell viability at 300 nM by SRB assay; format: functional, cell-based
# [19] = tested on: MDA-MB-231; experiment: Cytotoxicity against HSD17B11 siRNA knock-out human MDA-MB-231 cells assessed as reduction in cell viability at 300 nM incubated for 48 hrs by SRB assay; format: functional, cell-based
# Outline: (§2)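 MDA-MB-231 cells were reverse-transfected with HSD17B11 siRNA (12.5 nM final, 0.025% RNAiMAX, antibiotic-free medium) or mock for 48 h. Cells were then replated, allowed to attach for 4–6 h, and treated for 48 h. Read-out was SRB viability and TGI, n = 3. Knockdown vs mock was compared by paired two-tailed t-test.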
# [20] = tested on: SK-ES1; experiment: Antiproliferative activity against human SK-ES1 cells assessed as reduction in cell viability after 48 hrs by SRB assay; format: functional, cell-based
# [21] = tested on: MDA-MB-231; experiment: Effect on Erk1/2 regulation in human MDA-MB-231 cells at 300 nM preincubated for 6 hrs followed FBS-stimulation and measured after 0.25 to 2 hrs by immunoblotting analysis; format: functional, cell-based; details: time hrs <=8
# [22] = tested on: TC-32; experiment: Antiproliferative activity against human TC-32 cells assessed as reduction in cell viability after 48 hrs by SRB assay; format: functional, cell-based
# [23] = tested on: MDA-MB-231; experiment: Effect on P70S6K regulation in human MDA-MB-231 cells at 300 nM preincubated for 6 hrs followed FBS-stimulation and measured after 0.25 to 2 hrs by immunoblotting analysis; format: functional, cell-based; details: time hrs <=8
# [24] = tested on: MDA-MB-231; experiment: Induction of cell cycle arret in human MDA-MB-231 cells assessed as S phase accumulation at LC50 concentration after 18 hrs by Krishan's staining based cell analyzer method; format: functional
# Outline: (§3)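 MDA-MB-231 cells were treated at the LC50 concentration for 18 h, and cell cycle distribution was then assessed.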
# [25] = target: Serine/threonine-protein kinase AKT (Homo sapiens) (UniProt P31751+Q9Y243+P31749); experiment: Inhibition of phosphorylation of Akt at S473 residue in human MDA-MB-231 cells at 300 nM preincubated for 6 hrs followed FBS-stimulation and measured after 0.25 to 2 hrs by immunoblotting analysis; format: cell-based; details: time hrs <=8
# [26] = tested on: BT-549; experiment: Cytotoxicity against human BT-549 cells over expressing HSD17B11 assessed as reduction in cell viability at 1 to 10 uM by SRB assay; format: functional, cell-based; details: dose microM 1-10
# Outline: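 BT-549 cells were transfected with a plasmid expressing HSD17B11-GFP from a constitutive CMV promoter, with mock-transfected cells as control. Overexpression was confirmed by immunoblot, and sensitivity was measured by SRB assay.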
# [27] = tested on: MDA-MB-453; experiment: Cytotoxicity against human MDA-MB-453 cells assessed as reduction in cell viability at 0.03 to 3 uM after 48 hrs in presence of GW9662 by SRB assay; format: functional, cell-based; details: dose microM 0.03-3, time 48.0 hrs
# [28] = tested on: MDA-MB-231; experiment: Induction of cell cycle arret in human MDA-MB-231 cells assessed as G2/M phase accumulation at LC50 concentration after 18 hrs by Krishan's staining based cell analyzer method; format: functional; outline: as §3
# [29] = target: Ribosomal protein S6 kinase beta-1 (Homo sapiens) (UniProt P23443); experiment: Inhibition of phosphorylation of P70S6K at T389 residue in human MDA-MB-231 cells at 300 nM preincubated for 6 hrs followed FBS-stimulation and measured after 0.25 to 2 hrs by immunoblotting analysis; format: cell-based; details: time hrs <=8
# [30] = Ratio of TGI for cytotoxicity against HSD17B11 siRNA knock-out human MDA-MB-231 cells to TGI for cytotoxicity against human MDA-MB-231 cells; format: functional; outline: as §2
# [31] = tested on: MDA-MB-231; experiment: Induction of cell cycle arret in human MDA-MB-231 cells assessed as G1 phase accumulation at LC50 concentration after 18 hrs by Krishan's staining based cell analyzer method; format: functional; outline: as §3
# [32] = tested on: RD; experiment: Antiproliferative activity against human RDES cells assessed as reduction in cell viability after 48 hrs by SRB assay; format: functional, cell-based
# [33] = tested on: MDA-MB-231; experiment: Effect on Akt regulation in human MDA-MB-231 cells at 300 nM preincubated for 6 hrs followed FBS-stimulation and measured after 0.25 to 2 hrs by immunoblotting analysis; format: functional, cell-based; details: time hrs <=8
# [34] = target: Mitogen-activated protein kinase; ERK1/ERK2 (Homo sapiens) (UniProt P27361+P28482); experiment: Inhibition of phosphorylation of Erk1/2 in human MDA-MB-231 cells at 300 nM preincubated for 6 hrs followed FBS-stimulation and measured after 0.25 to 2 hrs by immunoblotting analysis; format: cell-based; details: time hrs <=8
# Mitogen-activated protein kinase; ERK1/ERK2 (Homo sapiens), sequence (P27361 whole entry, looked up): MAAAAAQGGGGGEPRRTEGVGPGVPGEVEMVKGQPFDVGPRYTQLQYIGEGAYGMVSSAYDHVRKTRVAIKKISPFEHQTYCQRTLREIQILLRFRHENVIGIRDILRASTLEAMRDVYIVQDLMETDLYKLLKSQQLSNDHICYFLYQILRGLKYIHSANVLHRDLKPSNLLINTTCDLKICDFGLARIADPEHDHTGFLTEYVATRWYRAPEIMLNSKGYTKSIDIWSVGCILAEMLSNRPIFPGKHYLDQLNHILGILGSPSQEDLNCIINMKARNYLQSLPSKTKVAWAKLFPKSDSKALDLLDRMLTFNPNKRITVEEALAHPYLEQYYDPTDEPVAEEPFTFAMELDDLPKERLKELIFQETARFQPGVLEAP
# Mitogen-activated protein kinase; ERK1/ERK2 (Homo sapiens), sequence (P28482 whole entry, looked up): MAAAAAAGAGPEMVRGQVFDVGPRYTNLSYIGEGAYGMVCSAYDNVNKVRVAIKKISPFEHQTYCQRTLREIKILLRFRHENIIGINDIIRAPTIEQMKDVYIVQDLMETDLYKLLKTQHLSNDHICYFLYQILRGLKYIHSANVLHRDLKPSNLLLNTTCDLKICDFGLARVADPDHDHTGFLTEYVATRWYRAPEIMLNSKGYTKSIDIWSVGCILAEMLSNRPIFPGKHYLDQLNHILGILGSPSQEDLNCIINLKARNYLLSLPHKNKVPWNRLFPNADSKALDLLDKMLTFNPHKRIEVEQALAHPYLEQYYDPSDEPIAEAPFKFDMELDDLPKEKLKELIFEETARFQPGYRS
# Serine/threonine-protein kinase AKT (Homo sapiens), sequence (P31749 whole entry, looked up): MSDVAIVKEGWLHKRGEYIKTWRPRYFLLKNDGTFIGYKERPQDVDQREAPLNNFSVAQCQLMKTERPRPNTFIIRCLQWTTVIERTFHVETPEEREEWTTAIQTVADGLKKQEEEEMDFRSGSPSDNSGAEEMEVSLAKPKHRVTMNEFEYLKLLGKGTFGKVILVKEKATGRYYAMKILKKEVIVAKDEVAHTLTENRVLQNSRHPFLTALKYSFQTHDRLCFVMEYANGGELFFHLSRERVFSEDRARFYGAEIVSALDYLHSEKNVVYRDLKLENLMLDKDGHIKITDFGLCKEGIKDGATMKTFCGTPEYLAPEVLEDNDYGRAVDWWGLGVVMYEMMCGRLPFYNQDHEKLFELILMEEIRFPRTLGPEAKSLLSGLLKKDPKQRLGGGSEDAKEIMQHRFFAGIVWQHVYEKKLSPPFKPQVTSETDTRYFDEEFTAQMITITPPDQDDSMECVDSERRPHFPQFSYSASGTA
# Serine/threonine-protein kinase AKT (Homo sapiens), sequence (P31751 whole entry, looked up): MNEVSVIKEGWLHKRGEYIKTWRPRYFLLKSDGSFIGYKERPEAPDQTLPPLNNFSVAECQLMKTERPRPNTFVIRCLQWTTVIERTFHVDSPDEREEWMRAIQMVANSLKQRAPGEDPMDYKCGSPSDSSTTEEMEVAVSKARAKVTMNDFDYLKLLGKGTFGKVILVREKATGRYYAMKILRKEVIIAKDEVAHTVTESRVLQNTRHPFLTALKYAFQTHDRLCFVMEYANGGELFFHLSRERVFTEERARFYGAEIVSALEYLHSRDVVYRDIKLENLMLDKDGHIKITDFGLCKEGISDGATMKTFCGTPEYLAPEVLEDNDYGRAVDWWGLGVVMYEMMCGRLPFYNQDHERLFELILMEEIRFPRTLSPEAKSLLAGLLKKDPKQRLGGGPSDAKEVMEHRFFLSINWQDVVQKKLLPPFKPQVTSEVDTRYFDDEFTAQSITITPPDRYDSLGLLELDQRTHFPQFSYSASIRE
# Serine/threonine-protein kinase AKT (Homo sapiens), sequence (Q9Y243 whole entry, looked up): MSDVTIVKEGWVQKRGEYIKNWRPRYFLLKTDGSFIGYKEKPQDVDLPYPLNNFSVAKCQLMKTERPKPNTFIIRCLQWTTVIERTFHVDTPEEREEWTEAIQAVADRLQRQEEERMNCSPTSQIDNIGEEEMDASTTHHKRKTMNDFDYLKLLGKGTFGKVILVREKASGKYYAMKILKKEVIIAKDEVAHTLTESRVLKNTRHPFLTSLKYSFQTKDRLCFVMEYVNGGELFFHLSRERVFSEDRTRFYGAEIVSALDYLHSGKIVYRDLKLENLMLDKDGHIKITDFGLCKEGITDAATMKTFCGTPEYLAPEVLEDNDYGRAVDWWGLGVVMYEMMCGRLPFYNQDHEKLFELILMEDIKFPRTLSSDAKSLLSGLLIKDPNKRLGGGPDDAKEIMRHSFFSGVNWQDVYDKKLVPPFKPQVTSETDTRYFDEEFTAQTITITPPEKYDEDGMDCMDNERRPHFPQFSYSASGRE
# Ribosomal protein S6 kinase beta-1 (Homo sapiens), sequence (P23443 whole entry, looked up): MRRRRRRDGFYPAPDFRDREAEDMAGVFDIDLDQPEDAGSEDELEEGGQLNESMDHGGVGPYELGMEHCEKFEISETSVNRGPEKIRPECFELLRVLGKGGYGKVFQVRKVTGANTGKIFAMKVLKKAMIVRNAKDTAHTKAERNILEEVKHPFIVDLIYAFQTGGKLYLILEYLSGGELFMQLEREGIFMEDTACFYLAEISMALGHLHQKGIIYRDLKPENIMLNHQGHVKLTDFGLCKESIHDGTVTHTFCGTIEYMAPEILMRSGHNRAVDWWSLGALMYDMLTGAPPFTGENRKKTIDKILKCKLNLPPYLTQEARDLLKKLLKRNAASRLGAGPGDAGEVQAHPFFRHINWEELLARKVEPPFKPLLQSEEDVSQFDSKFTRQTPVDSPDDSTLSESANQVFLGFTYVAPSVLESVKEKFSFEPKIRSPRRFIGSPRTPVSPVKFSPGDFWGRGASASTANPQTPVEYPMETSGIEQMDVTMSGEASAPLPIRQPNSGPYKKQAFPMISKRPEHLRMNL
structure (smiles),measurement,setting,value
C=CCCCCC/C=C\CC#CC#C[C@@H](O)C=C,RatioLC50,[1],1.7
same,GI50,[2],220 nM
same,TGI,[2],420 nM
same,CC50,[2],900 nM
same,GI50,[3],59 nM
same,TGI,[3],130 nM
same,CC50,[3],290 nM
same,GI50,[4],2800 nM
same,TGI,[4],> 5000 nM
same,CC50,[4],> 5000 nM
same,GI50,[5],300 nM
same,TGI,[5],540 nM
same,CC50,[5],1200 nM
same,GI50,[6],51 nM
same,TGI,[6],89 nM
same,CC50,[6],170 nM
same,Selectivity Index,[7],7.3
same,RatioLC50,[8],26
same,GI50,[9],850 nM
same,TGI,[9],2000 nM
same,CC50,[9],4400 nM
same,RatioLC50,[10],5.3
same,RatioLC50,[11],7.1
same,RatioLC50,[12],> 29
CN(CCOc1ccc(CC2SC(=O)NC2=O)cc1)c1ccccn1 (centres undefined),Activity,[13],inactive
same,Activity,[14],inactive
O=C(Nc1ccccc1)c1cc([N+](=O)[O-])ccc1Cl,Activity,[13],inactive
same,Activity,[14],inactive
C=CCCCC/C=C\CC#CC#C[C@@H](O)C=C,RatioLC50,[1],2.4
same,GI50,[2],390 nM
same,TGI,[2],850 nM
same,CC50,[2],1900 nM
same,GI50,[3],190 nM
same,TGI,[3],300 nM
same,CC50,[3],510 nM
same,GI50,[4],1700 nM
same,TGI,[4],5100 nM
same,CC50,[4],9800 nM
same,GI50,[5],390 nM
same,TGI,[5],880 nM
same,CC50,[5],1900 nM
same,GI50,[6],74 nM
same,TGI,[6],120 nM
same,CC50,[6],210 nM
same,Selectivity Index,[7],4.7
same,RatioLC50,[8],26
same,GI50,[9],1300 nM
same,TGI,[9],3100 nM
same,CC50,[9],5400 nM
same,RatioLC50,[10],9
same,RatioLC50,[11],9
same,RatioLC50,[12],47
C=CCCCCC/C=C\CC#CC#CC(O)C=C (mixture of isomers),Activity,[15],Active
same,Activity,[16],Active
same,Activity,[17],inactive
same,Activity,[18],Active
same,Activity,[19],inactive
same,Activity,[20],Active
same,Activity,[21],inactive
same,Activity,[22],Active
same,Activity,[23],inactive
same,Activity,[24],inactive
same,inhibition,[25],inactive
same,Activity,[26],inactive
same,Activity,[27],Active
same,Activity,[28],inactive
same,inhibition,[29],inactive
same,Ratio,[30],1.7
same,Activity,[31],inactive
same,Activity,[32],Active
same,Activity,[33],inactive
same,inhibition,[34],inactive
C=CCCCCC(O)/C=C/C#CC#C[C@@H](O)C=C (mixture of isomers),TGI,[2],4200 nM
same,TGI,[6],360 nM
same,Selectivity Index,[7],12
C=CCCCCC(O)/C=C/C#CC#CC(O)CC (mixture of isomers),TGI,[2],> 10000 nM
same,TGI,[6],4800 nM
C=CCCCCCC(O)/C=C/C#CC#CC(O)CC (mixture of isomers),TGI,[2],> 5000 nM
same,TGI,[6],4300 nM
